Compounds with a hit are over-represented: about 3.5% of the library has one in this group of screens.
RGS4 block: inhibitors of human RGS4; P49798; HEK293 M3R/RGS4 inducible, Fluo-4 calcium flux; hits give high values; triggered by carbachol at its EC20; B-score at 10 µM; 0.45% of 310,000 active;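 active = B-score, a plate-corrected calcium signal, over three deviations above library mean, with baseline fluorescence within five deviations of library mean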;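 also: RGS4 expression induced by doxycycline in cells with stable M3 receptor; B-score is computed from the integrated fluorescence ratio over baseline after carbachol; higher B-score means a larger calcium signal and so more RGS4 inhibition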
Target sequence (P49798 whole entry, looked up): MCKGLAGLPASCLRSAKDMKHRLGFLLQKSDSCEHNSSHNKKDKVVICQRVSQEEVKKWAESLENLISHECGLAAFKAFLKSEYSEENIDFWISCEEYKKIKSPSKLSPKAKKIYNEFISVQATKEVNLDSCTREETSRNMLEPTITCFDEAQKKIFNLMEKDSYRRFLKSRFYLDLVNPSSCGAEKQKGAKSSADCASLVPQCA
MrgX1 ag: agonists of human MrgX1 receptor; Q96LB2; MrgX1-HEK293 cells, Fluo-4 calcium fluorescence, agonist mode; hits give high values; B-score at 10 µM; 0.44% of 310,000 active;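 active = calcium response B-score plate-corrected fluorescence ratio at least 3 library SD, with starting fluorescence B-score inside 5 SD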
Target sequence (Q96LB2 whole entry, looked up): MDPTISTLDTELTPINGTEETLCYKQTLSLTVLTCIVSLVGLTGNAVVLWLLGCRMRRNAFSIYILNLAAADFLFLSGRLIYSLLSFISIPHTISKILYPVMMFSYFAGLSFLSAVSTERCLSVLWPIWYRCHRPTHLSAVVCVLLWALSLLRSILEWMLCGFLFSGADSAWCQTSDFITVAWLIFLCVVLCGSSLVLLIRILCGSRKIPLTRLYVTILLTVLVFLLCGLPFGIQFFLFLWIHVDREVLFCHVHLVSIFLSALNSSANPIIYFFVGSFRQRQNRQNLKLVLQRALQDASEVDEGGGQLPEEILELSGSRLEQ
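Material: MrgX1-expressing HEK293 cells; input: 15,000 cells per well; doses: test compound given as first of three sequential additions; schedule: overnight plating before 1 h dye loading; technique: Fluo-4 NW calcium-flux fluorescence, kinetic read; evaluation: baseline-normalised fluorescence change ratio, B-scored; control set: plate-wise positive and negative controls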
MrgX1 antagonist: blocks BAM8-22 activation of human MrgX1 receptor. AID 588676. B-score at 10 µM. Q96LB2. MRGX1-HEK293 calcium flux, Fluo-4, BAM8-22 antagonism; hits give low values. 1.3% of 310,000 active;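 active = calcium-response B-score plate-corrected more than 3 library SD below zero, starting fluorescence within 5 deviations, no agonist response on first addition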;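 also: peak minus trough fluorescence over baseline after final BAM8-22 challenge near maximal dose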
RGS4 pot: RGS4 potentiation or activation; HEK293 M3R/inducible RGS4, carbachol calcium flux Fluo4; hits give low values; AID 463111; 0.92% of 310,000 active; B-score at 10 µM;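 active = B-score of the integrated calcium signal more than 4 SD below the library mean, with starting fluorescence not abnormally high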;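 also: negative B-score means reduced calcium response which marks RGS4 activation or potentiation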
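System: HEK293 FlpIn-TREx cells, stable M3R, doxycycline-inducible RGS4. Timing: overnight RGS4 induction, 30 min dye load 37 °C, 20 min compound RT. Also added: carbachol, ECmax concentration. Measured by: Fluo4 fluorescence kinetic imaging of calcium. Evaluation: integrated calcium ratio converted to B score.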
MrgX1 allo act: human MrgX1 positive allosteric modulation, primary screen; Q96LB2; MrgX1-HEK293, Fluo-4 calcium flux, FDSS; hits give high values; B-score at 10 µM; 0.63% of 310,000 active;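 active = plate-corrected calcium response at least 3 library SD above typical, normal starting fluorescence, not activating the receptor alone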;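 also: compound read alongside a low EC10 to EC30 dose of BAM8-22 agonist; peak minus trough fluorescence over baseline measured at the second addition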
MrgX1 PAM conf: human MrgX1 positive allosteric modulation, re-confirmation | 13% of 1,200 active | shares compounds with MrgX1 allo act | activation (ratio percentage), % at 10 µM | MrgX1-HEK293, Fluo-4 calcium fluorescence, FDSS;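 active = ratio at least 3 SD above the weak peptide control, stable starting fluorescence, no direct agonism earlier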;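 also: compound followed by low BAM8-22 agonist challenge near EC20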
HEK293 Ca flux: activity in parental HEK293 cells lacking MrgX1; shares compounds with MrgX1 antagonist; Fluo-4 calcium fluorescence, FDSS; fluorescence ratio F(max-min)/F0 at 10 µM; 2% of 4,000 active; AID 624111;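 active = duplicate-averaged calcium fluorescence ratio at least three times the standard deviation of buffer wells, a nonspecific response in parental cells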
HEK293 Ca counter: activity in parental HEK293 cells without MrgX1 | shares compounds with MrgX1 antagonist | parental HEK293 calcium flux, Fluo-4 fluorescence ratio; hits give high values | fluorescence ratio F(max-min)/F0 at 10 µM | 0.4% of 4,000 active | AID 624114;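 active = calcium fluorescence ratio, averaged over duplicates, at least 3 SD of the buffer-well ratio, meaning a nonspecific response in receptor-free cells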;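 also: untransfected parental HEK293 lacking MrgX1 used as counterscreen for MrgX1 allosteric activators; fluorescence change taken during the second addition on a kinetic imager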
HEK293 Ca cntr2: counter-screen for MrgX1 activators: effect in parental HEK293 cells | shares compounds with MrgX1 antagonist | fluorescence ratio F(max-min)/F0 at 10 µM | AID 624115 | 8.7% of 4,000 active | Fluo-4 calcium fluorescence (FDSS); hits give high values;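 active = calcium fluorescence ratio at least three times the spread of buffer wells, meaning a non-specific response in parental cells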
A number is an active result.

How did Oc1nc(Nc2cccc(Cl)c2)sc1/C=C1\C=Nc2ccccc21 do in these assays?
RGS4 block: inactive; MrgX1 ag: inactive; MrgX1 antagonist: inactive; RGS4 pot: inactive; MrgX1 allo act: inactive

Results for Cc1ccc(NC(=O)c2cccc(NC3=NC4CS(=O)(=O)CC4S3)c2)cc1 (stereo not given) ?
RGS4 block: inactive; MrgX1 ag: inactive; MrgX1 antagonist: inactive; RGS4 pot: inactive; MrgX1 allo act: inactive

How did CCOC(=O)c1ccccc1NC(=O)c1ccccc1N(C)S(C)(=O)=O do in these assays?
RGS4 block: inactive; MrgX1 ag: inactive; MrgX1 antagonist: inactive; RGS4 pot: inactive; MrgX1 allo act: 7.2; MrgX1 PAM conf: 9.4%; HEK293 Ca flux: inactive; HEK293 Ca counter: inactive; HEK293 Ca cntr2: inactive

What do the screens show for `CCOc1ccccc1N(CC(=O)NC1CCCCC1)S(=O)(=O)c1ccc(C)cc1`?
RGS4 block: inactive; MrgX1 ag: inactive; MrgX1 antagonist: inactive; RGS4 pot: inactive; MrgX1 allo act: 9.2; MrgX1 PAM conf: inactive; HEK293 Ca flux: inactive; HEK293 Ca counter: inactive; HEK293 Ca cntr2: inactive

How did CCOCCCN(C)C1CCN(C(=O)c2oc3ccccc3c2NC(=O)c2cccc([N+](=O)[O-])c2)CC1 do in these assays?
RGS4 block: inactive; MrgX1 ag: inactive; MrgX1 antagonist: inactive; RGS4 pot: inactive; MrgX1 allo act: inactive

How did Oc1c(C=Nc2ccc(Cl)cn2)sc2ccccc12 do in these assays?
RGS4 block: inactive; MrgX1 ag: inactive; MrgX1 antagonist: inactive; RGS4 pot: inactive; MrgX1 allo act: inactive

How did CC(C)N(C(=O)COc1ccc(Br)cc1Cl)C(C)C do in these assays?
RGS4 block: inactive; MrgX1 ag: inactive; MrgX1 antagonist: inactive; RGS4 pot: inactive; MrgX1 allo act: 21.2; MrgX1 PAM conf: 6.4%; HEK293 Ca flux: inactive; HEK293 Ca counter: inactive; HEK293 Ca cntr2: inactive

What do the screens show for `Cc1nc2c3cc(F)ccc3n(Cc3ccccc3F)c2s1`?
RGS4 block: inactive; MrgX1 ag: inactive; MrgX1 antagonist: inactive; RGS4 pot: inactive; MrgX1 allo act: 8.98; MrgX1 PAM conf: inactive; HEK293 Ca flux: inactive; HEK293 Ca counter: inactive; HEK293 Ca cntr2: inactive

Results for COCc1ccc(C(=O)N2CCCC(C(=O)c3cccc(C(F)(F)F)c3)C2)o1 (stereo not given) ?
RGS4 block: inactive; MrgX1 ag: inactive; MrgX1 antagonist: inactive; RGS4 pot: inactive; MrgX1 allo act: 32; MrgX1 PAM conf: inactive; HEK293 Ca flux: inactive; HEK293 Ca counter: inactive; HEK293 Ca cntr2: inactive

How did Cc1c(C(=O)O)sc2nc(-c3cccs3)cc(C(F)(F)F)c12 do in these assays?
RGS4 block: inactive; MrgX1 ag: inactive; MrgX1 antagonist: inactive; RGS4 pot: inactive; MrgX1 allo act: inactive

How did CCOc1ccccc1NS(=O)(=O)c1ccc(-c2cnc(C3CC3)o2)cc1 do in these assays?
RGS4 block: inactive; MrgX1 ag: inactive; MrgX1 antagonist: inactive; RGS4 pot: inactive; MrgX1 allo act: inactive

What do the screens show for `COc1ccc(CNc2cccc(F)c2)cc1Br`?
RGS4 block: inactive; MrgX1 ag: inactive; MrgX1 antagonist: inactive; RGS4 pot: inactive; MrgX1 allo act: 6.5; MrgX1 PAM conf: inactive; HEK293 Ca flux: inactive; HEK293 Ca counter: inactive; HEK293 Ca cntr2: inactive

Results for O=S(=O)(c1ccccc1Br)N1CCN(c2ncccn2)CC1 ?
RGS4 block: inactive; MrgX1 ag: inactive; MrgX1 antagonist: inactive; RGS4 pot: inactive; MrgX1 allo act: 6.7; MrgX1 PAM conf: inactive; HEK293 Ca flux: inactive; HEK293 Ca counter: inactive; HEK293 Ca cntr2: inactive

What do the screens show for `CN(C)S(=O)(=O)c1ccc(Cl)c(NC(=O)COC(=O)CN2C(=O)C3CCCCC3C2=O)c1` (stereo not given)?
RGS4 block: inactive; MrgX1 ag: inactive; MrgX1 antagonist: inactive; RGS4 pot: inactive; MrgX1 allo act: 9; MrgX1 PAM conf: inactive; HEK293 Ca flux: inactive; HEK293 Ca counter: inactive; HEK293 Ca cntr2: inactive

What do the screens show for `Cc1ccc(-n2c(C)cc(/C=c3/sc4nc5ccccc5n4c3=O)c2C)cc1`?
RGS4 block: inactive; MrgX1 ag: inactive; MrgX1 antagonist: inactive; RGS4 pot: inactive; MrgX1 allo act: inactive

What do the screens show for `CC(C)C(C(=O)O)N1C(=O)/C(=C/c2cccn2C)SC1=S` (stereo not given)?
MrgX1 ag: inactive; MrgX1 antagonist: inactive; MrgX1 allo act: inactive

How did Cc1nn(C)c(Nc2ccc(Br)cc2)c1Br do in these assays?
RGS4 block: inactive; MrgX1 ag: inactive; MrgX1 antagonist: inactive; RGS4 pot: inactive; MrgX1 allo act: 8.17; MrgX1 PAM conf: inactive; HEK293 Ca flux: inactive; HEK293 Ca counter: inactive; HEK293 Ca cntr2: inactive

How did CN(CC(=O)Nc1cccc(F)c1)C(=O)/C=C/c1cn(Cc2ccccc2)nc1-c1cccnc1 do in these assays?
RGS4 block: inactive; MrgX1 ag: inactive; MrgX1 antagonist: inactive; RGS4 pot: inactive; MrgX1 allo act: inactive

Results for COC(=O)Cc1cc(=O)n(-c2nc3ccccc3[nH]2)[nH]1 ?
RGS4 block: inactive; MrgX1 ag: inactive; MrgX1 antagonist: inactive; RGS4 pot: inactive; MrgX1 allo act: 15.1; MrgX1 PAM conf: inactive; HEK293 Ca flux: inactive; HEK293 Ca counter: inactive; HEK293 Ca cntr2: inactive

What do the screens show for `Cc1ccc(S(=O)(=O)N/N=C/c2cccc3c2OCCO3)cc1`?
RGS4 block: inactive; MrgX1 ag: inactive; MrgX1 antagonist: inactive; RGS4 pot: inactive; MrgX1 allo act: inactive

How did Cc1ccc(-c2ccc(C(=O)NCCCNC(=O)c3cnccn3)o2)cc1Cl do in these assays?
RGS4 block: inactive; MrgX1 ag: inactive; MrgX1 antagonist: inactive; RGS4 pot: inactive; MrgX1 allo act: 18.3; MrgX1 PAM conf: 13.5%; HEK293 Ca flux: inactive; HEK293 Ca counter: inactive; HEK293 Ca cntr2: inactive

What do the screens show for `COc1ccc(Cl)cc1S(=O)(=O)N1CCN(c2ccc(F)cc2)CC1`?
RGS4 block: inactive; MrgX1 ag: inactive; MrgX1 antagonist: inactive; RGS4 pot: inactive; MrgX1 allo act: 17; MrgX1 PAM conf: inactive; HEK293 Ca flux: inactive; HEK293 Ca counter: inactive; HEK293 Ca cntr2: inactive

How did Nc1ncnc2c1ncn2[C@@H]1O[C@H](CO)C[C@@H]1O do in these assays?
RGS4 block: inactive; MrgX1 ag: inactive; MrgX1 antagonist: inactive; RGS4 pot: inactive; MrgX1 allo act: inactive

Results for Cc1ccc(C(CNS(=O)(=O)c2ccc(C)cc2)N2CCN(C)CC2)cc1 (stereo not given) ?
RGS4 block: inactive; MrgX1 ag: inactive; MrgX1 antagonist: inactive; RGS4 pot: inactive; MrgX1 allo act: inactive

How did CCn1nc(C)c(Br)c1C(=O)Sc1ccccc1Cl do in these assays?
RGS4 block: inactive; MrgX1 ag: inactive; MrgX1 antagonist: inactive; RGS4 pot: inactive; MrgX1 allo act: inactive
